Reference: ChEMBL document CHEMBL4715822, “Structure-based lead optimization to improve antiviral potency and ADMET properties of phenyl-1H-pyrrole-carboxamide entry inhibitors targeted to HIV-1 gp120” (Eur J Med Chem, 2018)
Converted amounts (≈) assume the structure as drawn.

Columns and labels:
[1] = Cytotoxicity against human TZM-bl cells assessed as reduction in cell viability incubated for 3 days by XTT assay; type: cell-based; conditions: TZM-bl cells, time 3 day
[2] = Cytotoxicity against human MT2 cells assessed as reduction in cell viability incubated for 4 days by XTT assay; type: cell-based; conditions: MT2 cells, time 4 day
[3] = Induction viral infection in pseudovirus HIV1 ADA infected in dog Cf2Th-CCR5 cells incubated for overnight followed by pretreated for 30 mins and added to cells measured after 48 hrs by luciferase-based assay; type: cell-based; conditions: human immunodeficiency virus 1, cf2th-ccr5, 48.5 h
[4] = Cytotoxicity against dog Cf2Th-CCR5 cells assessed as reduction in cell viability incubated for 48 hrs by XTT assay; type: cell-based, Canis lupus familiaris; conditions: Cf2Th-CCR5 cells
[5] = test system: Human immunodeficiency virus 1; test: Antiviral activity against pseudovirus HIV-1 HXB-2 harboring Env I424F mutant infected in human U87.CD4.CXCR4 cells assessed as reduction in viral infection pretreated for 30 mins before viral infection and measured after 3 days by luciferase based assay; type: functional, cell-based, M:B_HXB2R
Procedure, shortened: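 Pseudoviruses made in HEK293T by co-transfecting an Env-deleted backbone (pSG3Δenv or pNL4-3.Luc.R-.E-) with an HXB-2 Env plasmid carrying single or double substitutions; Env sequences confirmed by sequencing. Virus pretreated 30 min with graded compound, added to U87-CD4-CXCR4 cells (1 × 10⁴/well, plated overnight), incubated 3 days. Cells lysed, luciferase measured, IC50 calculated.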

[6] = Solubility in 5% DMSO at pH 7.4 at 500 uM incubated for 90 mins in shaker by spectrophotometry; type: physicochemical
Procedure, shortened: (§1)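 DMSO stock diluted to 500 μM in universal aqueous buffer pH 7.4 with 2 or 5% DMSO final; quadruplicate, 90 min shaking at room temperature in filter plate, vacuum filtered; filtrate in 20% acetonitrile read by UV absorbance at six wavelengths. Filtrate/standard ratio binned as ~500, 100–500 or <100 μM.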

[7] = Solubility in 2 % DMSO at pH 7.4 at 500 uM incubated for 90 mins in shaker by spectrophotometry; type: physicochemical; procedure, shortened: as §1
[8] = Apparent permeability across apical to basolateral side in human Caco2 cells incubated for 2 hrs by LC-MS/MS analysis; type: ADME, cell-based, Caco-2; conditions: Caco-2
Procedure, shortened: (§2)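 Caco-2 monolayers grown three weeks to differentiate; compound in transport buffer pH 7.4 (glucose, 10 mM HEPES, HBSS) added apical (A-B) or basal (B-A) side, with or without 100 μM verapamil; 2 h incubation, both sides sampled. Lucifer yellow 100 μM on A side checks integrity (≤2% transport). Papp = (dQ/dt)/(C0 × A); efflux ratio = Papp(B→A)/Papp(A→B).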

[9] = Apparent permeability across basolateral to apical side in human Caco2 cells incubated for 2 hrs by LC-MS/MS analysis; type: ADME, cell-based, Caco-2; conditions: Caco-2; procedure, shortened: as §2
[10] = Metabolic stability in human liver microsomes assessed as parent compound remaining at 3 uM incubated for 120 mins by LC-MS/MS analysis; type: ADME, Microsome; conditions: read-out: Stabilty
[11] = Metabolic stability in human liver microsomes assessed as intrinsic clearance at 3 uM incubated for 120 mins by LC-MS/MS analysis; type: ADME, Microsome; conditions: read-out: CLH
[12] = Protein binding in human plasma assessed as unbound fraction at 5 uM by LC-MS/MS analysis; type: ADME, cell-free
[13] = molecular target: T1, Cytochrome P450 2B6 (Homo sapiens, UniProt P20813); test: Inhibition of human liver microsome CYP2B6 using bupropion as substrate incubated for 20 mins by LC-MS/MS analysis; type: ADME, microsomes
T1 sequence (P20813 whole entry): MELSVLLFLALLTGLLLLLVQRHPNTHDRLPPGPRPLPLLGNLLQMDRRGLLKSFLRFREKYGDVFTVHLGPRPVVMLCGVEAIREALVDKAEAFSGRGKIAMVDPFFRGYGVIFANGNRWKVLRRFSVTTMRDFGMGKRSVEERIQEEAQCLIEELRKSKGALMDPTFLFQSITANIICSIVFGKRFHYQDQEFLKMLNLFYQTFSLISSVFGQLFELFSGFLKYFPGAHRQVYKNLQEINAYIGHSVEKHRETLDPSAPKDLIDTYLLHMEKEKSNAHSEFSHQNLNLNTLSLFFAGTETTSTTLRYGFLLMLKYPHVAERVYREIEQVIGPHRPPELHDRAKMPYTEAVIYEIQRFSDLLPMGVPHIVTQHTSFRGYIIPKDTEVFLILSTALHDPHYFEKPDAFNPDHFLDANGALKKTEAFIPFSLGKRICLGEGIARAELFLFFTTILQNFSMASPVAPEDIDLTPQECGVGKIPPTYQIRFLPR

[14] = molecular target: Cytochrome P450 2C19 (Homo sapiens, UniProt P33261); test: Inhibition of human liver microsome CYP2C19 using mephenytoin as substrate incubated for 20 mins by LC-MS/MS analysis; type: ADME, microsomes
[15] = molecular target: Cytochrome P450 3A4 (Homo sapiens, UniProt P08684); test: Inhibition of human liver microsome CYP3A4 using midazolam as substrate incubated for 20 mins by LC-MS/MS analysis; type: ADME, microsomes
[16] = Cytotoxicity against human PBMC cells assessed as reduction in cell viability incubated for 1 hr followed by complete medium addition and measured after 48 hrs by XTT assay; type: cell-based

Sequence of Cytochrome P450 3A4 (P08684 whole entry): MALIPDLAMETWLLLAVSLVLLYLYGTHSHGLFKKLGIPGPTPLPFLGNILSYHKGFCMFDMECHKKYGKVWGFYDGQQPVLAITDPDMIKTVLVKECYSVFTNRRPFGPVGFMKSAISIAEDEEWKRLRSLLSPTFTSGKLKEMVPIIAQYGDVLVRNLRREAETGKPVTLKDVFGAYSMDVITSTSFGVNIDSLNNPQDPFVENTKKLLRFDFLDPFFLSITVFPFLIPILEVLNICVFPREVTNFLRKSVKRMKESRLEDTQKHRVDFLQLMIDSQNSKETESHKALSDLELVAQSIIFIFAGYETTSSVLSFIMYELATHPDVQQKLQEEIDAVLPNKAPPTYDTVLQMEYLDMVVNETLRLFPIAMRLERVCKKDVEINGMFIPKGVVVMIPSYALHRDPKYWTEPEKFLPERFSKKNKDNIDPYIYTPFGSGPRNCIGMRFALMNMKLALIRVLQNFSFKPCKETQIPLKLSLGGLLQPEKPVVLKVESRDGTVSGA
Sequence of Cytochrome P450 2C19 (P33261 whole entry): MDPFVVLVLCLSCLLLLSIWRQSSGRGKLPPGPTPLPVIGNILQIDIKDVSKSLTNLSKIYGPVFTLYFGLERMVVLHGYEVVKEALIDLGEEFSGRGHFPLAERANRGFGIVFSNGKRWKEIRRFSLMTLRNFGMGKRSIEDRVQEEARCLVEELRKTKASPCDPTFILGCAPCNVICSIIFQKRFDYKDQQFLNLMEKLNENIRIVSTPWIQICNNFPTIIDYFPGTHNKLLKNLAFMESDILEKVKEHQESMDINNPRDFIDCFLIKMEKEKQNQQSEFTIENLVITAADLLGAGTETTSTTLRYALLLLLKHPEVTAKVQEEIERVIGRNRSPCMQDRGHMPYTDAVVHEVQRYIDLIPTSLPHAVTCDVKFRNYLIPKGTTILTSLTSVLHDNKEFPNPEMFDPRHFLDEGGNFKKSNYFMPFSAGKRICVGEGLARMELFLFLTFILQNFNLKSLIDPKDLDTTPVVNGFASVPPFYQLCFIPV

NC[C@H](NC(=O)c1ccc(-c2ccc(C(F)(F)F)c(F)c2)[nH]1)c1nc(CO)cs1
CC50 at 72 h [1]: 21.9 µM
CC50 at 96 h [2]: 22.1 µM
Activity [3]: Non-Toxic
CC50 at 48 h [4]: 34 µM
IC50 [5]: 0.88 µM
solubility kinetic at […], 500 µM [6]: 100 µM (≈ 42.8 µg/mL)
solubility kinetic at […], 500 µM [7]: 100 µM (≈ 42.8 µg/mL)
Papp A→B at 2 h [8]: 0.602 ×10⁻⁶ cm/s
Papp B→A at 2 h [9]: 17.7 ×10⁻⁶ cm/s
remaining at 2 h, 3 µM [10]: 88.5%
microsomal CLint at 3 µM [11]: 1.8 µL/min/mg
fraction unbound at 5 µM [12]: 0.00949
IC50 [13]: > 25 µM
IC50 [14]: > 25 µM
IC50 [15]: > 25 µM
CC50 at 49 h [16]: 38.7 µM
